According to ChEMBL document CHEMBL3526015, “Metabolism of the c-Fos/activator protein-1 inhibitor T-5224 by multiple human UDP-glucuronosyltransferase isoforms” (Drug Metab Dispos, 2011):

Experiments:
Assay type in all cases: ADME
[1] = system: Liver microsome; assay: Drug metabolism in human liver microsomes assessed as T-5224 hydroxyl O-glucuronide formation at 10 uM after 10 mins in presence of beta-estradiol by HPLC method
Procedure, shortened: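 Pooled liver microsomes (0.5 mg protein/mL) with 10 μM T-5224, 2 mM UDPGA and β-estradiol at 0–500 μM, 2% DMSO, in 50 mM Tris-HCl pH 7.5, 8 mM MgCl2 and alamethicin. Incubated 10 min at 37°C, stopped with acetonitrile. Glucuronides measured by HPLC at 290 nm; mean ± SD, n = 3.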

[2] = target: T1, UDP-glucuronosyltransferase 1A3 (Homo sapiens, UniProt P35503); assay: Substrate inhibition of human UGT1A3-mediated T-5224 acyl O-glucuronide formation after 10 to 60 mins in presence of UDP-glucuronic acid by HPLC method
T1 sequence (P35503 whole entry): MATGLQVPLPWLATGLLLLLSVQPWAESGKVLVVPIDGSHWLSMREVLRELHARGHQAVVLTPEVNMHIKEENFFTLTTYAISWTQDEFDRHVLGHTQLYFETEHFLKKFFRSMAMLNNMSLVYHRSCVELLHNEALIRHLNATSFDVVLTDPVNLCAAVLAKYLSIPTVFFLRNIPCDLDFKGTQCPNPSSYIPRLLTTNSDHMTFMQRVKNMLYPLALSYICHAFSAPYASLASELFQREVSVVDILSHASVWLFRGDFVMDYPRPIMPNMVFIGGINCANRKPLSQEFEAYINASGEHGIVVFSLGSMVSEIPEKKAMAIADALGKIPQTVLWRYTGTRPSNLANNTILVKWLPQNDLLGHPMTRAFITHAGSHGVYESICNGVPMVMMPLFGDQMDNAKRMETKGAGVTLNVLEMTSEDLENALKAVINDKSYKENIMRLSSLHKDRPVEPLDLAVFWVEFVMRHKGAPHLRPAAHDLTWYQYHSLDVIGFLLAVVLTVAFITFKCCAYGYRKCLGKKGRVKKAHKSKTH
Procedure, shortened: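 Recombinant human UGT1A1, UGT1A3 or UGT1A8 from baculovirus-infected insect cells (0.1 mg protein/mL) in 50 mM Tris-HCl pH 7.5, 8 mM MgCl2, alamethicin, 2% DMSO. T-5224 at 1–50 μM with 2 mM UDPGA for 60 min at 37°C. HPLC with UV at 290 nm. Triplicates fitted to a substrate-inhibition model. kcat uses UGT content quantified by immunoblot against recombinant UGT1A1/UGT2B4 standards.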

[3] = target: T1, UDP-glucuronosyltransferase 1A3; assay: Drug metabolism assessed as human UGT1A3-mediated T-5224 acyl O-glucuronide formation at 5 to 50 uM after 60 mins in presence of UDP-glucuronic acid by HPLC method; settings: recombinant enzyme, 1 h
[4] = system: Liver microsome; assay: Drug metabolism in human liver microsomes assessed as Vmax/Km ratio for T-5224 acyl O-glucuronide formation per mg protein after 10 to 60 mins by HPLC method
Procedure, shortened: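 Pooled liver (0.5 mg protein/mL) or intestinal (0.25 mg protein/mL) microsomes in 50 mM Tris-HCl pH 7.5, 8 mM MgCl2, alamethicin, 2% DMSO. T-5224 at 1–50 μM, 5 min preincubation at 37°C, started with 2 mM UDPGA. Incubated 10 min, or 20 min for intestinal microsomes at 1–5 μM. Acetonitrile stop, glucuronides by HPLC at 290 nm. Triplicates fitted to a substrate-inhibition model.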

[5] = system: Liver microsome; assay: Drug metabolism in pooled human liver microsomes assessed as T-5224 hydroxyl O-glucuronide formation at 10 uM after 10 mins by HPLC method
Procedure, shortened: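 T-5224 at 10 μM incubated for 10 min at 37°C with UDPGA (2 mM) in pooled liver (0.5 mg protein/mL) or intestinal (0.25 mg protein/mL) microsomes. Buffer was 50 mM Tris-HCl pH 7.5 with 8 mM MgCl2 and alamethicin, after 5 min preincubation. Stopped with acetonitrile; glucuronides quantified by HPLC at 290 nm.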

[6] = target: T2, Cytochrome P450 1A2 (Homo sapiens, UniProt P05177); assay: Drug metabolism assessed as human CYP1A2-mediated metabolite formation at 2 uM after 30 mins by HPLC method; settings: recombinant enzyme, 0.5 h
T2 sequence (P05177 whole entry): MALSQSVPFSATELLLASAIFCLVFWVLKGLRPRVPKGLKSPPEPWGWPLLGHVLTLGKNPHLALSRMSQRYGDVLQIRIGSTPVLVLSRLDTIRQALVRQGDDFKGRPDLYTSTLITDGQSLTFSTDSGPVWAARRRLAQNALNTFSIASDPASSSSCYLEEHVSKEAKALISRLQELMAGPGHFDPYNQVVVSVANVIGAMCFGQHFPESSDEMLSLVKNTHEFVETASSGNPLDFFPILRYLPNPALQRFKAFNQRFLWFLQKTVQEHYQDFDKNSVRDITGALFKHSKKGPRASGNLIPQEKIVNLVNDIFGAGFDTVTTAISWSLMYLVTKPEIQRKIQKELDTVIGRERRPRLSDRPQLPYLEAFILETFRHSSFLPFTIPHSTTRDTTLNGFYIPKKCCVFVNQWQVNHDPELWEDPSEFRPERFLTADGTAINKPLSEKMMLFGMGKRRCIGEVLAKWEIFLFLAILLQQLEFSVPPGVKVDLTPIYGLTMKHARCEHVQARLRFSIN
Procedure, shortened: (§1)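 Each recombinant human P450 was used at 50 pmol/mL with an NADPH-generating system and 2 μM 14C-T-5224 (0.5% DMSO final). Buffer was 100 mM Tris-HCl pH 7.5, except 100 mM potassium phosphate pH 7.4 for CYP2A6 and CYP2C9*1. Incubation ran 30 min at 37°C and was stopped with acetonitrile/methanol. Radioactive metabolite peaks were detected by C18 HPLC.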

[7] = target: T3, Cytochrome P450 2C8 (Homo sapiens, UniProt P10632); assay: Drug metabolism assessed as human CYP2C8-mediated metabolite formation at 2 uM after 30 mins by HPLC method; settings: recombinant enzyme, 0.5 h; procedure, shortened: as §1
T3 sequence (P10632 whole entry): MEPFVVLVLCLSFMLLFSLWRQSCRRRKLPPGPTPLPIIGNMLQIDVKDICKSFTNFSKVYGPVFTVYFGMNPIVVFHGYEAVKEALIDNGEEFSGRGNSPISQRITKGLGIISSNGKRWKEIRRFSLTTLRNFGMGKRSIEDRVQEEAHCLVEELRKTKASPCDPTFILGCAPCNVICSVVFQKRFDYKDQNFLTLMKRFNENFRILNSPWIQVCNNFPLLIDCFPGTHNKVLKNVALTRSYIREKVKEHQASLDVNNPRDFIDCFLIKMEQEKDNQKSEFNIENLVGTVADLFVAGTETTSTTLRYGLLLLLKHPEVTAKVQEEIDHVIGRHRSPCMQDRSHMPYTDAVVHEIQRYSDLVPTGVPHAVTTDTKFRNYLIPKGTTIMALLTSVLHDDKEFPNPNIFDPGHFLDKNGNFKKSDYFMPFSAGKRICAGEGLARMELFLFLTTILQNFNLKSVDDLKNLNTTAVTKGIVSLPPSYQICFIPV

[8] = target: Cytochrome P450 3A4 (Homo sapiens, UniProt P08684); assay: Drug metabolism assessed as human CYP3A4-mediated metabolite formation at 2 uM after 30 mins by HPLC method; settings: recombinant enzyme, 0.5 h; procedure, shortened: as §1
Sequence of Cytochrome P450 3A4 (P08684 whole entry): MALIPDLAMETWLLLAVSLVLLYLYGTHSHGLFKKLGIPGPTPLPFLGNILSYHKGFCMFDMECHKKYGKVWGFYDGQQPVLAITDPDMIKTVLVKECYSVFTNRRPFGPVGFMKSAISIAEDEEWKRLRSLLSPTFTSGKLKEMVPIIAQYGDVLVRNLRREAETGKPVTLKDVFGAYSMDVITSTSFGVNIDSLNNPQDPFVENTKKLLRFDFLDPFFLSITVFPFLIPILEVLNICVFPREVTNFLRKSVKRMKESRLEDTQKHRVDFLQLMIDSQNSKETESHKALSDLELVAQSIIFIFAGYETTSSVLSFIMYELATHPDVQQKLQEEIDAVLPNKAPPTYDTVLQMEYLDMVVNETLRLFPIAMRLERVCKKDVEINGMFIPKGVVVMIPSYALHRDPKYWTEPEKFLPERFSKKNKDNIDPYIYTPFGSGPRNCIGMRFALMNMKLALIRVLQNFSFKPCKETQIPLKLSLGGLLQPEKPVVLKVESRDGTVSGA

Drug metabolism [1]: metabolite_detected
Ki [2]: 13.5 µM
Drug metabolism [3]: metabolite_detected
Vmax/Km [4]: 44 µL/min
Drug metabolism [5]: metabolite_detected
Drug metabolism [6]: metabolite_not_detected
Drug metabolism [7]: metabolite_not_detected
Drug metabolism [8]: metabolite_not_detected
Compound: O=C(O)CCc1cc(C(=O)c2ccc(OC3CCCC3)cc2O)ccc1OCc1ccc2c(O)noc2c1
